From ChEMBL document CHEMBL1143378, “Inactivation of GABA transaminase by 3-chloro-1-(4-hydroxyphenyl)propan-1-one” (Bioorg Med Chem Lett, 2009)
Active and inactive are the calls of the source. The calls are words filed in the database; no cut-off is given here.

What was measured:
Format in all cases: tissue-based
[1] = molecular target: T1, 4-aminobutyrate aminotransferase, mitochondrial (Rattus norvegicus, UniProt P50554); assay: Inhibition of GABA transaminase in rat brain by Kitz-Wilson plot
Outline: (§1)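 GABA-T was isolated from rat brain. For time-dependent inactivation, log remaining activity was plotted against time at each inactivator concentration. Inverse slopes were then plotted against inverse inactivator concentration, and K_I and k_inact were taken from a Kitz–Wilson plot.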

[2] = molecular target: 4-aminobutyrate aminotransferase, mitochondrial (Rattus norvegicus) (UniProt P50554); assay: (§2) Activity of GABA transaminase in rat brain
[3] = molecular target: T1, 4-aminobutyrate aminotransferase, mitochondrial; assay: as §2
[4] = molecular target: 4-aminobutyrate aminotransferase, mitochondrial (Rattus norvegicus) (UniProt P50554); assay: Ratio of Kinact to KI for GABA transaminase in rat brain; outline: as §1
[5] = molecular target: 4-aminobutyrate aminotransferase, mitochondrial (Rattus norvegicus) (UniProt P50554); assay: Inhibition of GABA transaminase in rat brain at 45 uM after 40 mins in presence of alpha-ketoglutarate
Outline: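 Rat brain GABA-T was incubated with GABA, inhibitor (45 μM) and varying α-ketoglutarate concentrations together for 40 min before enzyme activity was measured.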

[6] = molecular target: 4-aminobutyrate aminotransferase, mitochondrial (Rattus norvegicus) (UniProt P50554); assay: Inhibition of GABA transaminase in rat brain at 60 uM after 30 mins by gel filtration
Outline: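 Rat brain GABA-T was incubated with 60 μM inhibitor at 25 °C for 30 min and an aliquot was assayed. The remaining mixture was passed through Sephadex G50 to remove small molecules and assayed again. An identical sample without inactivator served as control. Values are mean ± SEM, n = 6.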

[7] = molecular target: 4-aminobutyrate aminotransferase, mitochondrial (Rattus norvegicus) (UniProt P50554); assay: Inhibition of GABA transaminase in rat brain at 30 uM for 40 mins in presence of 30 mM alpha-ketoglutarate
Outline: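 Rat brain GABA-T was preincubated with inhibitor (30 μM) for 40 min. Increasing concentrations of α-ketoglutarate, up to 30 mM, were then added and residual activity was measured. A no-inactivator control was run. Values are mean ± SEM, n = 6.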

4-aminobutyrate aminotransferase, mitochondrial (Rattus norvegicus), sequence (P50554 28-500 limits assumed): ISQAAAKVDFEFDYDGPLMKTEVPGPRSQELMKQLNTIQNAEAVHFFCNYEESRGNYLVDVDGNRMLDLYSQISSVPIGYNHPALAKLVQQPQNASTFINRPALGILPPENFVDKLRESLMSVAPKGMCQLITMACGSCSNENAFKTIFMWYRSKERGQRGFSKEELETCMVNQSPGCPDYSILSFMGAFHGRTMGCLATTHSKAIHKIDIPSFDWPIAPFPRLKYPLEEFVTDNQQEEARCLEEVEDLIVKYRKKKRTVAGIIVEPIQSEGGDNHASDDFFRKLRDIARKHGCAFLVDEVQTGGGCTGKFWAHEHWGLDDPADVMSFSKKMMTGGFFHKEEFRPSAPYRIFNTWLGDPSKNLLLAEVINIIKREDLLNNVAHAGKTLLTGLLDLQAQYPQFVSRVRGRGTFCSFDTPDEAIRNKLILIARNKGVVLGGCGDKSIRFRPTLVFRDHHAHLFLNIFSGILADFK
T1 sequence (P50554 whole entry): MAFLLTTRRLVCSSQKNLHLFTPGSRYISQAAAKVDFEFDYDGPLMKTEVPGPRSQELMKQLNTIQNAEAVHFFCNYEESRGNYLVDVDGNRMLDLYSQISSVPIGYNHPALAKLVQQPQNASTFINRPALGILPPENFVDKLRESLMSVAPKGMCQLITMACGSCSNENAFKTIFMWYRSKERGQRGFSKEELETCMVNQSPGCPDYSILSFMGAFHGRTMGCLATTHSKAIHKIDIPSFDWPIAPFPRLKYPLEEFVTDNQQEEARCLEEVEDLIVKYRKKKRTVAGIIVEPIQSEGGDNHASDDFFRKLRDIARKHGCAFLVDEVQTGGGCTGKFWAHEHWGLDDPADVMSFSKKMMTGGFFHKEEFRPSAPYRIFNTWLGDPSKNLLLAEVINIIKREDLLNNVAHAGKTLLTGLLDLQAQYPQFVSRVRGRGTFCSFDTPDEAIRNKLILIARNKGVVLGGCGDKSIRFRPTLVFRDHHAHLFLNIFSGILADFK

SMILES	IC50 [1]	Kinact [2]	Ki [3]	Ratio [4]	Activity [5]	Activity [6]	Activity [7]
O=Cc1ccc(O)cc1 [4-HYDROXYBENZALDEHYDE]	16.5 µM						
O=C(CCCl)c1ccc(O)cc1	3.99 µM	0.0457 min⁻¹	24.3 µM	1.88	inactive	Active	Active
